Measurements from ChEMBL document CHEMBL1137305, “High antiplasmodial activity of novel plasmepsins I and II inhibitors” (J Med Chem, 2006).
pIC50, pKi: −log10 of the molar value. Calls of active or inactive are those of the source. No cut-off for these calls is given here.

Key:
[1] = molecular target: Plasmepsin I (Plasmodium falciparum, UniProt P39898); test: Inhibition of Plasmodium falciparum recombinant PLM1
In short: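 Recombinant proPfPLM I from E. coli BL21 Star (DE3) pLysS inclusion bodies, refolded and purified by anion exchange and size exclusion. Initial rates of cleavage of chromogenic Lys-Pro-Ile-Leu-Phe-Nph-Arg-Leu read spectrophotometrically. Ki from fits: Morrison competitive tight-binding equation, or for weaker binders at least six substrate and two or more inhibitor levels, competitive model.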

[2] = molecular target: Cathepsin D (Homo sapiens) (UniProt P07339); test: Inhibition of human cathepsin D at 2 uM
Cathepsin D (Homo sapiens), sequence (P07339 65-162 limits assumed): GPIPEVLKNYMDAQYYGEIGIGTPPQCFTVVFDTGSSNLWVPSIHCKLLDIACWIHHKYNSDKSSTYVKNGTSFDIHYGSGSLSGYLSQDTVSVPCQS
Cathepsin D (Homo sapiens), sequence (P07339 169-412 limits assumed): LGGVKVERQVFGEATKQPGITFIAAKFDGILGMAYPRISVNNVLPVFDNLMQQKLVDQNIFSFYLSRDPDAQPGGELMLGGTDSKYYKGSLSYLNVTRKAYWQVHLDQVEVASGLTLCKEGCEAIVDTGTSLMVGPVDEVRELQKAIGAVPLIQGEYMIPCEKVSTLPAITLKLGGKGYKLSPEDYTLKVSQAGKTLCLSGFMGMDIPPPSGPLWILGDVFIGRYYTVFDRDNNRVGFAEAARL

[3] = system: Plasmodium falciparum; test: Antiplasmodial activity against chloroquine-sensitive Plasmodium falciparum D10; format: functional, organism-based
In short: (§1)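 P. falciparum (D10 and W2) grown in human A+ red cells, RPMI 1640 with 10% heat-inactivated A+ plasma, 37 °C, 1% O2/5% CO2/94% N2. Asynchronous cultures, 1-1.5% parasitemia, 1% hematocrit, exposed to serial dilutions (DMSO <1% final) for 72 h. IC50 is the mean of ≥3 experiments in duplicate.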

[4] = molecular target: Plasmepsin II (Plasmodium falciparum) (UniProt P46925); test: Inhibition of Plasmodium falciparum PLM2-induced human hemoglobin cleavage by SDS-PAGE
Plasmepsin II (Plasmodium falciparum), sequence (P46925 125-453 limits assumed): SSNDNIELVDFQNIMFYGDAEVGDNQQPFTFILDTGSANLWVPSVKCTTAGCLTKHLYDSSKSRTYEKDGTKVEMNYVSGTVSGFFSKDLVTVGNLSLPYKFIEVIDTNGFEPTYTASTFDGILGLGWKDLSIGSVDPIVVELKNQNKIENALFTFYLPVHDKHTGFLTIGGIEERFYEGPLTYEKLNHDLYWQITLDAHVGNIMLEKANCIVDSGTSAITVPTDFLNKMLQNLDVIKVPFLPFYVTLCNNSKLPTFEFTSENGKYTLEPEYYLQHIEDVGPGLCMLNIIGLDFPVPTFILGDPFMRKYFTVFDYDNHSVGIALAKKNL
In short: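 Hemoglobin (10 µg) digested by preactivated recombinant PLM II (200 ng) in 100 mM sodium acetate, pH 4.7, 37 °C, with vehicle or inhibitor for 0, 10, 30 and 60 min. Stopped with SDS loading dye, boiled 5 min, resolved on 18% polyacrylamide gel.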

[5] = system: Plasmodium falciparum; test: Antiplasmodial activity against chloroquine-resistant Plasmodium falciparum W2; format: functional, organism-based; in short: as §1
[6] = molecular target: Plasmepsin II (Plasmodium falciparum, UniProt P46925); test: Inhibition of Plasmodium falciparum recombinant PLM2
Plasmepsin II, sequence (P46925 whole entry): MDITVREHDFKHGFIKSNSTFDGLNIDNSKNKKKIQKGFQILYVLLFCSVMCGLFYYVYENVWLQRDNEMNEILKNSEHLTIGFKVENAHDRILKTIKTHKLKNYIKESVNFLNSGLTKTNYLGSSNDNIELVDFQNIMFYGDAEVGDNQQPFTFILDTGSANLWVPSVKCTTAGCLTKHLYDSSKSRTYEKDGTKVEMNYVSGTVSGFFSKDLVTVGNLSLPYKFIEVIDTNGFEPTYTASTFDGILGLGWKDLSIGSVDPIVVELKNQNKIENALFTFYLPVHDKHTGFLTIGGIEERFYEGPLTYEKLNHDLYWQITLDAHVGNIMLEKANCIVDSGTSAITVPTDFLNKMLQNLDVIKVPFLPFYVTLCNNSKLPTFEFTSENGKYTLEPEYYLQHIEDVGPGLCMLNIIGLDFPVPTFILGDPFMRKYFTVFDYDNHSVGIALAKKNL
In short: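 Recombinant pro-PLM II (E. coli BL21(DE3) pLysS, refolded from inclusion bodies) activated in 100 mM sodium acetate pH 4.7, 37 °C, 90 min. Cleavage of Lys-Glu-Phe-Val-Phe-NPhe-Ala-Leu-Lys followed at 300 nm. Inhibitors at 1-100 nM, 1% DMSO final. Ki from IC50 via Cheng-Prusoff using Michaelis-Menten Km. Mean ± SD, at least two experiments in triplicate.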

[7] = molecular target: Cathepsin D (Homo sapiens) (UniProt P07339); test: Inhibition of human cathepsin D at 100 uM
[8] = molecular target: Cathepsin D (Homo sapiens) (UniProt P07339); test: Inhibition of human cathepsin D at 5 uM
[9] = Cytotoxicity against human skin fibroblast at 100 uM by MTT assay; format: cell-based
In short: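 Primary human skin-biopsy fibroblasts, 8 × 10⁴ per well, grown in DMEM with 10% fetal calf serum, 1% penicillin/streptomycin and 1% L-glutamine. Proliferation followed by MTT test with or without compounds up to 100 µM.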

Plasmepsin I, sequence (P39898 whole entry): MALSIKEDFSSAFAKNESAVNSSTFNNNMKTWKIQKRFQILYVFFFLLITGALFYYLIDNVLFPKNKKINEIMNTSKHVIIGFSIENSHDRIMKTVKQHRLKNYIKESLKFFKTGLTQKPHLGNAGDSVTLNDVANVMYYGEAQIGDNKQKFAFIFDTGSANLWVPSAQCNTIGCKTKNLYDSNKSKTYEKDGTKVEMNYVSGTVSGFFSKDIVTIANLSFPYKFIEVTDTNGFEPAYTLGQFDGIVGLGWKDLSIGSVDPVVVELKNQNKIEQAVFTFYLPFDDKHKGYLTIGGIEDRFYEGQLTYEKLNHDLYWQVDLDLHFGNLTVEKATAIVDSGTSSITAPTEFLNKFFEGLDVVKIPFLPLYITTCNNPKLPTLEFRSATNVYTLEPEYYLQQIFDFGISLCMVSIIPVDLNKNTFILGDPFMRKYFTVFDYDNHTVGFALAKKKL

Structure (SMILES) | pKi [1] | inhibition [2] [%] | pIC50 [3] | Activity [4] | pIC50 [5] | pKi [6] | inhibition [7] [%] | inhibition [8] [%] | Activity [9] [%]
CCCCNC(=O)C[C@H](O)[C@H](CC(C)C)NC(=O)[C@@H](NC(=O)c1ccc(Oc2ccc(C(=O)N[C@@H](CC(C)C)C(=O)NCCCC(C)Nc3cc(OC)cc4cccnc34)cc2)cc1)[C@@H](C)CC (some centres not stated) | 6.12 | 30 | 6.15 | Active | 6.30 | 7.92 |  |  | 
CCCCNC(=O)C[C@H](O)[C@H](CC(C)C)NC(=O)[C@@H](NC(=O)c1ccc(Oc2ccc(C(=O)NCCCC(C)Nc3cc(OC)cc4cccnc34)cc2)cc1)[C@@H](C)CC (some centres not stated) | 7.09 |  | 5.66 |  | 5.70 | 7.95 |  |  | 
CCCCNC(=O)C[C@H](O)[C@H](CC(C)C)NC(=O)[C@@H](NC(=O)c1ccc(Oc2ccc(C(=O)N[C@@H](C)C(=O)N[C@@H](C)C(=O)NCCCC(C)Nc3cc(OC)cc4cccnc34)cc2)cc1)[C@@H](C)CC (some centres not stated) | 9.00 |  | 5.89 |  | 5.92 | 8.41 |  |  | 
CCCCNC(=O)C[C@H](O)[C@H](CC(C)C)NC(=O)[C@@H](NC(=O)c1ccc(Oc2ccc(C(=O)N[C@@H](CC(C)C)C(=O)N[C@@H](CCCCNC(=O)OC(C)(C)C)C(=O)OCCC)cc2)cc1)C(C)CC (some centres not stated) | 7.77 |  | 7.00 | Active | 7.00 | 7.96 | 37 |  | 
CCCCNC(=O)C[C@H](O)[C@H](CC(C)C)NC(=O)[C@@H](NC(=O)c1ccc(Oc2ccc(C(=O)N[C@@H](CC(C)C)C(=O)N[C@@H](CCCCNC(=O)OC(C)(C)C)C(=O)NCCCC(C)Nc3cc(OC)cc4cccnc34)cc2)cc1)C(C)CC (some centres not stated) | 6.64 |  | 5.39 |  | 5.46 | 6.39 |  |  | 
CCCCNC(=O)C[C@H](O)[C@H](CC(C)C)NC(=O)[C@@H](NC(=O)COc1ccc2ccccc2c1)[C@@H](C)CC | 6.14 |  | 4.64 |  | 4.81 | 7.23 |  |  | 
CCCCNC(=O)C[C@H](O)[C@H](CC(C)C)NC(=O)[C@@H](NC(=O)c1ccc(Oc2ccc(C(=O)N[C@@H](C)C(=O)N[C@@H](CCCCN)C(=O)NCCCC(C)Nc3cc(OC)cc4cccnc34)cc2)cc1)[C@@H](C)CC (some centres not stated) | 7.48 |  | 6.10 |  | 5.85 | 7.97 |  |  | 
CCCCNC(=O)C[C@H](O)[C@H](CC(C)C)NC(=O)[C@@H](NC(=O)c1ccc(Oc2ccc(C(=O)N[C@@H](CC(C)C)C(=O)N[C@@H](CCCCN)C(=O)OCCC)cc2)cc1)C(C)CC (some centres not stated) | 7.96 |  | 5.35 |  | 5.42 | 8.00 |  |  | 
CCCCNC(=O)C[C@H](O)[C@H](CC(C)C)NC(=O)[C@@H](NC(=O)c1ccc(Oc2ccc(C(=O)N[C@@H](CC(C)C)C(=O)N[C@@H](CC(C)C)C(=O)NCCCC(C)Nc3cc(OC)cc4cccnc34)cc2)cc1)C(C)CC (some centres not stated) | 7.24 |  | 5.44 |  | 5.77 | 6.99 |  |  | 
CCCCNC(=O)C[C@H](O)[C@H](CC(C)C)NC(=O)[C@@H](NC(=O)c1ccc(Oc2ccc(C(=O)N[C@@H](CC(C)C)C(=O)N[C@@H](C)C(=O)NCCCC(C)Nc3cc(OC)cc4cccnc34)cc2)cc1)[C@@H](C)CC (some centres not stated) | 7.13 |  | 6.70 | Active | 6.52 | 7.58 |  | 50 | 15
